Results gathered from unrelated publications.
Lines come from different studies, so protocols differ.
LRRK2: Leucine-rich repeat serine/threonine-protein kinase 2 (LRRK2, Homo sapiens, UniProt Q5S007)
LRRK2 G2019S: Leucine-rich repeat serine/threonine-protein kinase 2 (LRRK2, Homo sapiens, UniProt Q5S007, G2019S)

| Structure (SMILES) | target | assay | setting | remaining binding |
| --- | --- | --- | --- | --- |
| C[C@H]1CCN(c2nccc(-c3cnn4ncccc34)n2)C1 | LRRK2 | binding | 1 µM | 67% |
| Cc1cnc(Nc2ccc(C(=O)N3CCC(N4CCCC4)CC3)cc2)nc1-c1cc2ccccc2s1 | LRRK2 | binding, competition with immobilised ligand | 1 µM | 8.3% |
| N[C@@H]1CCN(c2nccc(-c3cnn4ncccc34)n2)C1 | LRRK2 G2019S | binding | 1 µM | 100% |
| O=C(NCCCN1CCOCC1)c1ccc(Nc2ncc(Cl)c(-c3ccc(Cl)s3)n2)cc1 | LRRK2 | binding, competition with immobilised ligand | 1 µM | 24% |
| CCC(=O)N[C@@H]1CC[C@H](C(=O)N(C)c2ccc(-c3nc4ccccc4o3)cc2)C1 | LRRK2 G2019S | cell-free assay, competition with immobilised ligand | 1 µM | 100% |
| FC(F)(F)Oc1cccc(-c2cnc3ccc(-c4ccncc4)nn23)c1 | LRRK2 | cell-free assay, competition with immobilised ligand | 5 µM | 52% |
| COc1cnc(Nc2cccc(S(N)(=O)=O)c2)nc1N1CCN(c2ccccc2)C(=O)C1 | LRRK2 | binding, competition with immobilised ligand | 1 µM | 95% |
| CS(=O)(=O)N1CCCC(NC(=O)[C@H](CCC2CCCCC2)NC(=O)c2ccc(CNC(=O)c3cnc4ccccn34)cc2)C1 (some centres unmarked) | LRRK2 G2019S | cell-free assay, competition with immobilised ligand | 0.1 µM | 100% |
| c1cncc(-c2cccc(Nc3nccc(NC4CCCCC4)n3)c2)c1 | LRRK2 G2019S | binding, competition with immobilised ligand | 10 µM | 61% |
| O=C(O)[C@@H]1[C@@H](Cn2nnc3ccccc3c2=O)CC[C@H]1C(=O)c1ccc(OCCC2CCOCC2)cc1 | LRRK2 G2019S | cell-free assay, competition with immobilised ligand | 1 µM | 100% |
| CN(c1nccc(-c2cnn3ncccc23)n1)C1CC1 | LRRK2 G2019S | binding | 1 µM | 100% |
| O=C(NCC1CCOCC1)c1n[nH]cc1NC(=O)c1c(F)cccc1F | LRRK2 G2019S | binding, competition with immobilised ligand | 1 µM | 89% |
| F[C@@H]1CCN(c2nccc(-c3cnn4ncccc34)n2)C1 | LRRK2 G2019S | binding | 1 µM | 100% |
| Nc1c(C(=O)NCc2ccc(C(=O)NCCCC3CCCCC3)cc2)cnn1-c1ccccc1 | LRRK2 | binding, competition with immobilised ligand | 1 µM | 39% |
| c1cnn2ncc(-c3ccnc(N4CCC45COC5)n3)c2c1 | LRRK2 G2019S | binding | 1 µM | 21% |
| C[C@@H](c1ccc(-n2cnc3c(N)ncnc32)cc1)N1CCc2nn(C)c(Cc3ccccc3)c2C1=O | LRRK2 G2019S | binding, competition with immobilised ligand | 0.1 µM | 92% |
| COc1ccnn2ncc(-c3ccnc(N(C)C)n3)c12 | LRRK2 | binding | 1 µM | 56% |
| C[C@@H]1CN(c2cc(-c3nn(C)c4ccc(OC5(C)CC5)cc34)ncn2)C[C@H](C)O1 | LRRK2 | binding, competition with immobilised ligand | 1 µM | 22% |
| Nc1ncc2c(n1)-c1c([nH]c3ccc(C#CC4CC4)cc13)CCCC2 | LRRK2 | binding, competition with immobilised ligand | 1 µM | 83% |
| CN([C@@H]1CCc2c(CC(=O)O)c3cc(S(C)(=O)=O)ccc3n2C1)S(=O)(=O)c1ccc(F)cc1 | LRRK2 G2019S | cell-free assay, competition with immobilised ligand | 1 µM | 100% |
| CN(C)c1nccc(-c2cnn3ncccc23)n1 | LRRK2 G2019S | binding | 1 µM | 69% |
| CS(=O)(=O)NCC[C@H](NC(=O)c1cncc2c1cnn2-c1ccc(F)cc1)c1ccnc(S(C)(=O)=O)c1 | LRRK2 | cell-free assay, competition with immobilised ligand | 1 µM | 86% |
| O=C(c1ccc(Nc2ncc(Cl)c(-c3cc4ccccc4s3)n2)cc1)N1CCC(N2CCCC2)CC1 | LRRK2 | binding, competition with immobilised ligand | 1 µM | 12% |
